From article PMC2901243 (Nuclear medicine and biology, 2010)

Biological target: SSTR2 (Rattus norvegicus, UniProt P30680)
Type: binding
Conditions: Re-cyclized analogues, in vitro, AR42J cells
Outline: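 Trypsinized rat AR42J pancreatic carcinoma cells, 2 × 10⁶/well in RPMI 1640, were incubated 2 h at 37 °C (5% CO₂) with HPLC-purified ¹¹¹In-DOTA-TIDE (0.2 μCi/well) and test compound at 10⁻⁴ to 10⁻¹³ M, in triplicate. Cells were pelleted, washed three times with 4 °C medium, and counted for γ radioactivity. IC₅₀ was taken from sigmoidal fits of % bound tracer vs log concentration.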

SSTR2, sequence (P30680 whole entry): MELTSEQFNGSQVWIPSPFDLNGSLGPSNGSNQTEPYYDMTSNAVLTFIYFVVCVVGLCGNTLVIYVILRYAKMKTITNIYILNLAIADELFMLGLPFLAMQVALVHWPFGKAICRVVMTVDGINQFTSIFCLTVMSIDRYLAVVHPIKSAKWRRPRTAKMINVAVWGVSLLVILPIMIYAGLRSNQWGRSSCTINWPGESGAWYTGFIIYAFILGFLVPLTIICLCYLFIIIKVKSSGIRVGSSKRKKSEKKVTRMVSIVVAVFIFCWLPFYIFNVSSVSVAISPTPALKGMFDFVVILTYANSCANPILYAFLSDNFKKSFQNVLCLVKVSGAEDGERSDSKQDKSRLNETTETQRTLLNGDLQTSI

Substance: Ac-Cys-Cys-Tyr-DTrp-Lys-Thr-Cys-Thr(OH) [analogue 4]
- affinity toward somatostatin subtype 2 receptors (in words): moderate affinity
